What was measured:
Type in all cases: cell-based
[1] = Modulatory activity at P-gp in human K562/DOX cells assessed as increase in nuclear concentration of pirarubicin by spectrofluorometric assay; conditions: K562/Adr, read-out: I50
K562 [2] = test: Intrinsic cytotoxicity against human K562 cells at 0.1 to 3 uM after 72 hrs by MTT assay; conditions: k562, 72 h
Summary of the method: (§1)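 K562 parental and P-gp-overexpressing K562/DOX cells, exponential phase (3 × 10⁵ cells/mL), seeded at 3000 cells/well. Test compounds alone at 0.1, 1.0 or 3.0 µM, without doxorubicin. Incubated 37 °C, 5% CO₂, 72 h. MTT added, further 3 h incubation, formazan crystals inspected microscopically.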

K562 [3] = test: Intrinsic cytotoxicity against doxorubicin-resistant human K562 cells at 3 uM after 72 hrs by MTT assay; conditions: k562, 72 h; summary of the method: as §1
[4] = target: ATP-dependent translocase ABCB1 (Homo sapiens, UniProt P08183); test: Modulatory activity at P-gp in doxorubicin-resistant human K562 cells assessed as MDR-reversing activity by measuring doxorubicin-induced cell mortality after 72 hrs by MTT assay relative to untreated control; conditions: k562, 72 h
Summary of the method: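 K562/DOX (P-gp-overexpressing, doxorubicin-resistant) cells in exponential growth were seeded at 3000 cells/well. Doxorubicin was given alone or with modulator at 0.1, 1.0 or 3.0 µM, and incubated 72 h at 37 °C in 5% CO2. Viability was read by MTT with a further 3 h incubation. Reversal fold is the doxorubicin IC50 without modulator divided by the IC50 with modulator. Values are the mean of ≥3 determinations, each with quadruplicate cultures.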

Chain of ATP-dependent translocase ABCB1 (P08183 whole entry): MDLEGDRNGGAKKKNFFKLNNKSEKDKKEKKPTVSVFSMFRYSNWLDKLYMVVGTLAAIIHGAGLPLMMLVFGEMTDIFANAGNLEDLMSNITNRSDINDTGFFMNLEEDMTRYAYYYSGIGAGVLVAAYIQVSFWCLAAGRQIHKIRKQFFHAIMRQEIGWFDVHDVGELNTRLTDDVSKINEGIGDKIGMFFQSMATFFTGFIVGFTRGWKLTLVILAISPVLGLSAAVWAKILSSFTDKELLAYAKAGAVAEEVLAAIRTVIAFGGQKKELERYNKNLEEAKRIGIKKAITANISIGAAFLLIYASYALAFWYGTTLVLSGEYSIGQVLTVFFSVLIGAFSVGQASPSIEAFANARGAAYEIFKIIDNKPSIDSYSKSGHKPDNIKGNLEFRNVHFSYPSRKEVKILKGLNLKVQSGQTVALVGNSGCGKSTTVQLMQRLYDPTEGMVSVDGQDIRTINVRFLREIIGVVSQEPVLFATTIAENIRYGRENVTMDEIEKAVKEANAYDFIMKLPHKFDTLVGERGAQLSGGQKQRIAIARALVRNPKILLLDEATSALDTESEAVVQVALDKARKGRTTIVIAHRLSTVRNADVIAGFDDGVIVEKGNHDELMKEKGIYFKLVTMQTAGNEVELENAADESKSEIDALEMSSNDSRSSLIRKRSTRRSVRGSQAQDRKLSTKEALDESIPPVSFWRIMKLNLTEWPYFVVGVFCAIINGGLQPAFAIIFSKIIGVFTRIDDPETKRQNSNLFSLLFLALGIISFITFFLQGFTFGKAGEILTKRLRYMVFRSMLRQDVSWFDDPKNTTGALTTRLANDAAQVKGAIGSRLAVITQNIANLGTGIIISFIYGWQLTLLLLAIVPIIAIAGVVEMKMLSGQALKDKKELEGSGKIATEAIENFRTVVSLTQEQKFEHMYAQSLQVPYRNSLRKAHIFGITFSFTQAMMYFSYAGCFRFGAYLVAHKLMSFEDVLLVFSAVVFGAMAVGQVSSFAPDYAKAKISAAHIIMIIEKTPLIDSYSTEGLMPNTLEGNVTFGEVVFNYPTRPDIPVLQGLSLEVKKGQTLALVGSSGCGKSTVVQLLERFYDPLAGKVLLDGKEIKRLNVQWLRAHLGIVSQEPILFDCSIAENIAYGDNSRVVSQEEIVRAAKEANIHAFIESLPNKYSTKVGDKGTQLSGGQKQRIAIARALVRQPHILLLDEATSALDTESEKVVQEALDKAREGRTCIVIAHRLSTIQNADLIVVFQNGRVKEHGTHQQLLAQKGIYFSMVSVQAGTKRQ

Row | SMILES | IC50 [1] [nM] | other results
1 | COc1ccc2nccc(C(=O)OCCCCCN(C)CCCCCOC(=O)/C=C/c3cc(OC)c(OC)c(OC)c3)c2c1 | 750 | –
2 | COc1cc(/C=C/C(=O)OCCCCN(C)CCCCOC(=O)c2c3ccccc3cc3ccccc23)cc(OC)c1OC | 70 | Activity (K562 [2]): Non-toxic; Activity (K562 [3]): <= 20%; mortality [4]: 100%
3 | C=C[C@@H]1CN2CC[C@H]1C[C@H]2[C@@H](OCC(=O)OCCCCCN(C)CCCCCOC(=O)/C=C/c1cc(OC)c(OC)c(OC)c1)c1ccnc2ccc(OC)cc12 | 2650 | –
4 | COc1cc(/C=C/C(=O)OCCCN(C)CCCOC(=O)C2c3ccccc3-c3ccccc32)cc(OC)c1OC | 500 | –
5 | C=C[C@@H]1CN2CC[C@H]1C[C@H]2[C@H](OCC(=O)OCCCN(C)CCCOC(=O)/C=C/c1cc(OC)c(OC)c(OC)c1)c1ccnc2ccc(OC)cc12 | 5060 | –
6 | COc1cc(/C=C/C(=O)OCCCCN(C)CCCCOC(=O)c2cc(OC)c(OC)c(OC)c2)cc(OC)c1OC | 1530 | –
7 | C=C[C@@H]1CN2CC[C@H]1C[C@H]2[C@H](OCC(=O)OCCCCCN(C)CCCCCOC(=O)/C=C/c1cc(OC)c(OC)c(OC)c1)c1ccnc2ccc(OC)cc12 | 3430 | –
8 | COc1ccc2nccc(C(=O)OCCCN(C)CCCOC(=O)/C=C/c3cc(OC)c(OC)c(OC)c3)c2c1 | 880 | –
9 | COc1cc(/C=C/C(=O)OCCCCCN(C)CCCOC(=O)c2c3ccccc3cc3ccccc23)cc(OC)c1OC | 40 | Activity (K562 [2]): Non-toxic; Activity (K562 [3]): <= 20%; mortality [4]: 100%
10 | COc1cc(C#CC(=O)OCCCCN(C)CCCCOC(=O)c2cc(OC)c(OC)c(OC)c2)cc(OC)c1OC | 1030 | –
11 | COc1cc(C#CC(=O)OCCCN(C)CCCOC(=O)c2c3ccccc3cc3ccccc23)cc(OC)c1OC | 700 | –
12 | COc1cc(C#CC(=O)OCCCN(C)CCCOC(=O)c2cc(OC)c(OC)c(OC)c2)cc(OC)c1OC | 1000 | –
13 | C=C[C@@H]1CN2CC[C@H]1C[C@H]2[C@@H](OCC(=O)OCCCN(C)CCCOC(=O)/C=C/c1cc(OC)c(OC)c(OC)c1)c1ccnc2ccc(OC)cc12 | 4790 | –
14 | COc1cc(/C=C/C(=O)OCCCN(C)CCCCCOC(=O)C2c3ccccc3-c3ccccc32)cc(OC)c1OC | 350 | –

Continued by falling IC50 [1], values first:

Row | IC50 [1] [nM] | SMILES | other results
15 | 340 | COc1cc(C#CC(=O)OCCCCCN(C)CCCCCOC(=O)c2c3ccccc3cc3ccccc23)cc(OC)c1OC | –
16 | 310 | COc1cc(C#CC(=O)OCCCCCN(C)CCCOC(=O)c2cc(OC)c(OC)c(OC)c2)cc(OC)c1OC | –
17 | 290 | COc1cc(C#CC(=O)OCCCCCN(C)CCCCCOC(=O)c2cc(OC)c(OC)c(OC)c2)cc(OC)c1OC | –
18 | 270 | COc1cc(/C=C/C(=O)OCCCN(C)CCCCCOC(=O)c2cc(OC)c(OC)c(OC)c2)cc(OC)c1OC | –
19 | 260 | COc1cc(C#CC(=O)OCCCN(C)CCCCCOC(=O)c2cc(OC)c(OC)c(OC)c2)cc(OC)c1OC | –
20 | 190 | COc1cc(/C=C/C(=O)OCCCCCN(C)CCCOC(=O)C2c3ccccc3-c3ccccc32)cc(OC)c1OC | –
21 | 120 | COc1cc(/C=C/C(=O)OCCCCCN(C)CCCOC(=O)c2cc(OC)c(OC)c(OC)c2)cc(OC)c1OC | –
22 | 110 | COc1cc(/C=C/C(=O)OCCCCN(C)CCCCOC(=O)C2c3ccccc3-c3ccccc32)cc(OC)c1OC | –
23 | 110 | COc1cc(C#CC(=O)OCCCN(C)CCCCCOC(=O)c2c3ccccc3cc3ccccc23)cc(OC)c1OC | –
24 | 100 | COc1cc(C#CC(=O)OCCCCCN(C)CCCOC(=O)c2c3ccccc3cc3ccccc23)cc(OC)c1OC | –
25 | 100 | COc1cc(C#CC(=O)OCCCCN(C)CCCCOC(=O)c2c3ccccc3cc3ccccc23)cc(OC)c1OC | –
26 | 40 | COc1cc(/C=C/C(=O)OCCCN(C)CCCCCOC(=O)c2c3ccccc3cc3ccccc23)cc(OC)c1OC | Activity (K562 [2]): Non-toxic; Activity (K562 [3]): <= 20%
